Data taken from the EternaBench riboswitch data.

Test system: MS2 coat protein
Assay: apparent Kd, MS2 coat protein; higher = weaker binding; RNA-MaP array; FMN 200 µM where present
In short: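 The apparent Kd is reported as the median of filtered per-cluster binding-curve fits. To get these curves, designs transcribed by stalled E. coli RNA polymerase on Illumina sequencing-chip clusters were titrated with SNAP-549-labelled MS2 coat protein from 0.7 or 1.5 nM, doubling to 3 µM. Titrations were run without and then with constant ligand in 100 mM Tris-HCl pH 7.5, 80 mM KCl, 4 mM MgCl2, BSA, DTT, yeast tRNA and Tween-20, and green signal was normalised to red-channel RNA signal and control-cluster median Fmax.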

[1] = designed as: OFF switch for flavin mononucleotide, no ligand
[2] = ligand present: flavin mononucleotide, designed as: OFF switch for flavin mononucleotide
[3] = designed as: ON switch for flavin mononucleotide, no ligand
[4] = ligand present: flavin mononucleotide, designed as: ON switch for flavin mononucleotide

Sequence	apparent Kd [1] [µM]	apparent Kd [2] [µM]	apparent Kd [3] [µM]	apparent Kd [4] [µM]
GCCGUAAGUGUGAGGAUAUACCUAUGGAUACAUAGGUAGAAGGCACAUGAGGAUCACCCAUGUUCUUAAUCGGC	0.13	0.296		
UUAUACGCUGAGGAUAUUAUCACUGAGAGGUGAUGAGAAGGCGGUACAUGAGGAUCACCCAUGUCUAUGGGCAG	0.282	0.24		
UCCUUGUCCUGAGGAUAUCCGUGGUGACCGAAAGGAGAAGGCAGGACAUGAGGAUCACCCAUGUACCCAGAAAACGUGCAGAGU	0.0665	0.458		
CAAAGGGAAGGAUAUACAUCAGGCGACCUGGUGGGCACCUAACAUGAGGAUCACCCAUGUAGAAGGUCCAGGGA	0.0224	0.0149		
ACAUGAUAUGUAGGAUAUCACUACUUGUGUUAUAAAAUUGUAAUUUAGGAUUGAGAAGGACAUUUACAUGAGGAUCACCCAUGU	0.0147	0.0116		
GUGCAUUCGUAGAAGGGUGACAUGAGGAUCACCCAUGUGCGCUGGGCUCGGGAGGCAUCAGCGCCACAGGAUAUACGAAGCACC			0.0668	0.0486
CUCCUCGAAGGAUAUACUGUGGAUCAUAAGUCAGGGAGGUUACAUGAGGAUCACCCAUGUAGAAGGUCGAGGUG	0.0672	0.428		
AUCAGCUCGUCAGGAUAUACGUCACUGCGUCAGCAGUGUUGUAAGAUCACAUGAGGAUCACCCAUGUAGAAGGGACGAGCUGAU	0.00591	0.0102		
GGGUACGUUUCGUAGCAGUGUCAUCGAGAAGGCCCUGACAUGAGGAUCACCCAUGUUGUUACAUGGGAGGAUAUCGAUGAUUUU			0.0191	0.00606
CUGAGUAGUCAGGAUAUGUGGUACAAAAGUACUGCAGAAGGGAUUACAUGAGGAUCACCCAUGUUUUCUUCAUG		0.125		
UGAAAUCAUGUAGGAUAUGCAUGGCGAAGCUACGCAGAAGGACAUGAGGAUCACCCAUGUUAUAGCUACCCAAUUCGGUGGCAA	0.0563	0.152		
GGAUGACAAAGUCAUCCUUAACGAACAUGAGGAUCACCCAUGUAGGAUAUGGUACUCAAAGAGUACCAGAAGGACAUGUGCCUU	0.0343	0.203		
UUGCAGUCAUCAGGAUAUAGUAUUACGGCCAUUUAUAUUUUCAUACAUGAGGAUCACCCAUGUCGCUAGAAGGGAUUAUCGAUU	0.0477	0.043		
GGAUCCAACACAGGAUAUGCUGGACUUUGUCCAGCAGAAGGGUGAAGAACAUGAGGAUCACCCAUGUGGAUCCAUACAUUUAAU			0.254	0.0157
UGGUACAUGGGAGGAUAUGGGUUGAUAACAUGAGGAUCACCCAUGUUAAAUGCCGAAAGGCAAAACUAGAAGGCCCAUGUACCU			0.257	0.0245
AUAUAACAUGAGGAUCACCCAUGUCAGGAUAUCGAACCCAACACAACCAAAAUGUCGGCGAGAAGGGACAAAAA	0.0354	0.0327		
UUGUUACAUGAGGAUCACCCAUGUGAGGAUAUGUGUAUCCCUAAAAAAGUGUGGGACCACAGAAGGUACUUGGA	0.0546	0.0681		
CUGACGUUUGAAGGAUAUGACAUGUUGAAGCGUAUUGACAGCCCUGCACAUGAGGAUCACCCAUGUCAGAAGGUCAACCGUUGA	0.00711	0.0203		
GUUGUGUAAGGAGGAUAUGAGCUGAAACUCUUACAUGAGGAUCACCCAUGUCCGUAACUCAGGCAUCAGAAGGCCUAACGCAUU			0.686	0.023
AUCAGCUCGUCAGGAUAUACGUCACUGCUUCGGCAGUGUGGUAAGAUCACAUGAGGAUCACCCAUGUAGAAGGGACGAGCUGAU	0.0384	0.754		
GCAUCCAUAGUGAGGAUAUACCUCUGGAUACAUAGGUAGAAGGCACAUGAGGAUCACCCAUGUUCCUAGGAUGC	0.0203	0.0401		
CCUGAGUCAGGAUAUUGUACCAGUCUAAAACCAGACUGACCCAAGAAGGGACAUGAGGAUCACCCAUGUGAAAA	0.0302	0.0255		
UCUUAAGGAGGAUAUACAUGAGGAUCACCCAUGUAUGACCGCAGGGCGUCCUUGUAUCGUAGAAGGCCUCGGUA	0.0333	0.0436		
